Assay outcomes as filed in PubChem.
ADAM10 inh: human ADAM10 inhibitors, primary screen, biochemical, QFRET, HTS; recombinant ADAM10, EDANS/DABCYL FRET peptide cleavage, 3 h; 370,000 compounds, 0.62% hits; Disintegrin and metalloproteinase domain-containing protein 10 (Homo sapiens), O14672; inhibition, % at 7 µM;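 active = inhibition above a per-campaign cutoff equal to the mean of compounds falling between control-based bounds plus 3 SD, cut at about 20% in these data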;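 note: 0% = DMSO wells while the 100% control is not disclosed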
Target sequence (O14672 214-748 limits assumed): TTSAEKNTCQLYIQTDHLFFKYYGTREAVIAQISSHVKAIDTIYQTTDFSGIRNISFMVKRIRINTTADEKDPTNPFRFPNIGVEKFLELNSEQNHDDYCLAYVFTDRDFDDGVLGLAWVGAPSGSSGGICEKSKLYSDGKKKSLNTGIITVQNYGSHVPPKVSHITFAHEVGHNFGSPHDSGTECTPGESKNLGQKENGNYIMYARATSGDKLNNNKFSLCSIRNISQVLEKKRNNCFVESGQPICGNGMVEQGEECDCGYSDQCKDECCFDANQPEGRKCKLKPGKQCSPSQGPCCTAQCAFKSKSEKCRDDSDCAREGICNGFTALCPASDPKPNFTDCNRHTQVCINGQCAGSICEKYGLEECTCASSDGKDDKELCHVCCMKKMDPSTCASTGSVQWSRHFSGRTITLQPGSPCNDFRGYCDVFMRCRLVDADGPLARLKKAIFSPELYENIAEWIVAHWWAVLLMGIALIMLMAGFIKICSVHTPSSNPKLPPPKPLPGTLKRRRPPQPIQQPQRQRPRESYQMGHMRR
FAS TE block: FAS thioesterase domain inhibitors, primary screen, biochemical, fluorescence intensity, uHTS | recombinant FAS-TE, OMFH fluorogenic substrate, fluorescence endpoint | AID 602261, 2012 | 360,000 compounds, 0.67% hits | inhibition, % at 15 µM;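 active = compounds whose normalised, plate-corrected inhibition of enzyme fluorescence in the single-dose primary screen is 50% or more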;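 note: 0% = DMSO with enzyme and 100% = substrate without enzyme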
CaV13 ICDI inh: Primary screen for inhibitors of IQ motif and Ca2+-dependent inactivation inhibitor domain binding in CACNA1D, Förster resonance energy transfer in living cells, …. HEK cells, CFP/YFP FRET ICDI-IQ, plate reader, 10 min; percent FRET-ratio fall versus neutral wells. inhibition, % at 12.3 µM. 340,000 compounds, 0.098% hits. AID 743397;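 active = mean replicate inhibition of at least 30% and at least 1% of replicates passing that level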;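 note: 0% = median of the neutral control wells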
ADAM17 inh: ADAM17 inhibitors, primary screen, biochemical, QFRET; AID 720648, 2013; recombinant ADAM17, EDANS/DABCYL FRET peptide cleavage; inhibition, % at 6.95 µM; 370,000 compounds, 0.83% hits;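 active = inhibition above the mean of compounds lying between control limits plus 3 SD, set per campaign, cut at about 8.5% in these data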;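 note: 0% = DMSO-only wells as the low control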
NRP1-CendR mod: modulators of CendR peptide binding to NRP-1, primary screen, biochemical, fluorescence polarization, uHTS. 360,000 compounds, 0.85% hits. FAM-RPARPAR peptide binding to NRP-1. Neuropilin-1 (Homo sapiens), O14786. inhibition, % at 25 µM;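 active = inhibition or corrected inhibition above about 18%, plus a signal ratio from 0.5 to 1.5, limit read from the data, passing the limit was not always enough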
Arr AP2 block: inhibitors of beta-arrestin/AP2 binding, primary screen, biochemical, GPCR trafficking, flow cytometry; beta-arrestin 1 C-terminal peptide binding to AP2 beta2-adaptin appendage (human); FITC-arrestin peptide / GST-AP2 beads; AP2 beta2 appendage carries R879A mutation; inhibition, % at 10 µM; 340,000 compounds, 0.31% hits;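 active = inhibition above a set limit, near 3 SD of compounds lacking own fluorescence, cut at about 54% in these data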;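 note: plate controls were DMSO wells for no effect and 5 µM unlabelled arrestin peptide for full effect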
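Test system: GST-tagged AP2 beta2-adaptin appendage (R879A) on 4 µm glutathione beads; also added: fluorescein-tagged arrestin peptide at 50 nM final; timing: 12 min plus 1 h, RT; signal: flow cytometry, FL1 (488/535 nm); read-out: percent drop in bead-associated FITC signal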
Active calls of the source: *. An excerpt weighted towards active compounds, which were near 2.9% of everything screened.

`C/C(=N\N=C(/N)SC1CC(=O)N(c2ccc(Cl)c(Cl)c2)C1=O)c1cccs1` (stereo not given) gave ADAM10 inh -3.2, FAS TE block 43.8, CaV13 ICDI inh -6.9, ADAM17 inh -1.9, NRP1-CendR mod 2.8 and Arr AP2 block 4.8.
For CC(=O)Nc1ccc(S(=O)(=O)NCCNS(=O)(=O)c2ccc(NC(C)=O)cc2)cc1 the results were ADAM10 inh -0.3, FAS TE block -2.0, CaV13 ICDI inh -4.4, ADAM17 inh -0.5, NRP1-CendR mod -1.9 and Arr AP2 block -2.7.
Screening CCC1CCCCN1CCCNC(=O)c1ccc2c(c1)N(Cc1c(F)cccc1Cl)C(=O)CS2 (stereo not given) returned ADAM10 inh 3.2, FAS TE block 0.5, CaV13 ICDI inh -2.7, ADAM17 inh 2.0, NRP1-CendR mod 0.6 and Arr AP2 block -2.0.
Screening CCC(=O)N1CCN(c2ccccc2NC(=O)c2ccc(-c3cccc([N+](=O)[O-])c3)o2)CC1 returned ADAM10 inh -11.2, FAS TE block 51.3*, CaV13 ICDI inh -18.9, ADAM17 inh -2.4, NRP1-CendR mod -2.0 and Arr AP2 block -0.8.
Cc1ccc(C(=O)Nc2ccc(C)c(S(=O)(=O)Nc3ccccc3Cl)c2)s1 was read as ADAM10 inh 15.9, FAS TE block 22.8, CaV13 ICDI inh -4.5, ADAM17 inh 8.2, NRP1-CendR mod 2.1 and Arr AP2 block 28.4.
Screening CC(=O)N1CCSc2ccc(S(=O)(=O)Nc3ccc(C)cc3)cc21 returned ADAM10 inh -12.6, FAS TE block 6.7, CaV13 ICDI inh -3.9, ADAM17 inh 1.9, NRP1-CendR mod 21.9* and Arr AP2 block -15.4.
For O=c1[nH]c(Nc2ccccn2)cc2ccccc12 the results were ADAM10 inh inactive, FAS TE block 18.4, CaV13 ICDI inh -10.7, ADAM17 inh -171.6, NRP1-CendR mod 44.9* and Arr AP2 block 1.1.
Screening O=C(O)[C@@H]1CCCN1S(=O)(=O)c1cccc(S(=O)(=O)N2CCC[C@H]2C(=O)O)c1 returned ADAM10 inh -4.7, FAS TE block -9.7, CaV13 ICDI inh 68.3*, ADAM17 inh 0.1, NRP1-CendR mod 9.8 and Arr AP2 block -5.3.
Screening CCOc1cc(/C=N/n2cnnc2)ccc1OCC(=O)Nc1ccccc1OC returned ADAM10 inh -6.2, FAS TE block -5.0, CaV13 ICDI inh -6.6, ADAM17 inh 1.1, NRP1-CendR mod 20.0* and Arr AP2 block -2.7.
COc1cccc(CC(=O)Nc2ccc3c(c2)OC2(CCCC2)O3)c1 was read as ADAM10 inh 6.9, FAS TE block 13.9, CaV13 ICDI inh -3.5, ADAM17 inh -2.2, NRP1-CendR mod 2.1 and Arr AP2 block -8.1.
Screening O=C(Nc1nc(-c2cccs2)cs1)c1cccc(S(=O)(=O)N2CCCCC2)c1 returned ADAM10 inh 37.9*, FAS TE block 20.0, CaV13 ICDI inh -4.4, ADAM17 inh 15.6*, NRP1-CendR mod -7.4 and Arr AP2 block -2.1.
For Cc1cc(-n2c(=O)c(C#N)cc3c(=O)n4ccccc4nc32)no1 the results were ADAM10 inh inactive, FAS TE block 3.7, CaV13 ICDI inh 33.4*, ADAM17 inh inactive, NRP1-CendR mod -3.2 and Arr AP2 block 7.5.
Screening Cc1ccc(S(=O)(=O)NCC(=O)N(CC(=O)NCC2CCCO2)Cc2ccc(Cl)cc2)cc1 (stereo not given) returned ADAM10 inh 1.9, FAS TE block -2.3, CaV13 ICDI inh -2.3, ADAM17 inh -0.6, NRP1-CendR mod 1.4 and Arr AP2 block 29.3.
CC(C)OC(=O)[C@@H](Cc1ccccc1)N[C@H](/C=C/c1ccccc1)[C@@H](O)Cc1ccccc1 was read as ADAM10 inh 2.6, CaV13 ICDI inh -3.7 and ADAM17 inh 0.9.
`O=C(N/N=C\c1cc(Br)c(Br)o1)c1cncc(Br)c1` gave ADAM10 inh -5.2, FAS TE block 5.6, CaV13 ICDI inh -2.4, ADAM17 inh -1.4, NRP1-CendR mod 0.6 and Arr AP2 block -11.1.
Screening C=CCN1C(=O)c2n[nH]c(COC)c2C1c1ccc(Br)cc1 (stereo not given) returned ADAM10 inh -4.7, CaV13 ICDI inh -3.3 and ADAM17 inh -2.9.
Screening CCCCOc1ccc(C(=O)Nn2cnnc2)cc1 returned ADAM10 inh 2.8, FAS TE block -5.3, CaV13 ICDI inh -3.1, ADAM17 inh -4.1, NRP1-CendR mod 24.9* and Arr AP2 block -6.4.
Cc1cc2c(nc1C)CCCN2S(=O)(=O)c1ccc(F)cc1 was read as ADAM10 inh -8.9, CaV13 ICDI inh -4.9 and ADAM17 inh -2.9.
`CCCCOCCCNC(=O)C[C@@H]1C[C@@]2(C(=O)OC)CC(C)(C)CC=C2N(Cc2ccco2)C1=O` gave ADAM10 inh 1.7, CaV13 ICDI inh -3.7, ADAM17 inh 0.7 and NRP1-CendR mod 7.8.
For Cc1ccc(C(=O)N2CCN(c3ccc(C(F)(F)F)cn3)CC2)c(C)c1 the results were ADAM10 inh -1.4, FAS TE block 6.8, CaV13 ICDI inh -1.9, ADAM17 inh -4.6, NRP1-CendR mod 38.2* and Arr AP2 block -4.0.
Screening COc1cccc(NC(=O)C2CCCN2C(=O)Nc2cccc3c2OCO3)c1 (stereo not given) returned ADAM10 inh 1.5 and ADAM17 inh 1.8.
`O=[N+]([O-])c1cccc(CN2[C@@H](Cc3ccccc3)COCCS2(=O)=O)c1` gave ADAM10 inh -4.5, FAS TE block 13.1, CaV13 ICDI inh -5.9, ADAM17 inh -2.7, NRP1-CendR mod 12.3 and Arr AP2 block 25.4.
Screening CN1CCN(c2ccccc2NC(=O)c2ccc(-c3cccc([N+](=O)[O-])c3)o2)CC1 returned ADAM10 inh 2.0, FAS TE block 29.0, CaV13 ICDI inh -6.8, ADAM17 inh 1.4, NRP1-CendR mod 45.3* and Arr AP2 block -9.7.
CC1(C)CC(CCNS(=O)(=O)c2ccccc2)(c2ccccc2)CCO1 (stereo not given) was read as ADAM10 inh 8.2, FAS TE block 1.4, CaV13 ICDI inh -2.8, ADAM17 inh 4.3, NRP1-CendR mod -8.8 and Arr AP2 block 22.1.
Screening CCN1C(=O)[C@H]2[C@@H](c3ccc(C)cc3)N3C(=O)N(c4cccc(F)c4)C(=O)[C@@]3(Cc3ccc(Cl)cc3)[C@H]2C1=O returned ADAM10 inh 9.3, FAS TE block 44.0, CaV13 ICDI inh -10.1, ADAM17 inh 3.5, NRP1-CendR mod 2.0 and Arr AP2 block 3.8.
For COc1ccc(N2C(=O)C3[C@@H](C2=O)C2(Cl)C(Cl)=C(Cl)C3(Cl)C2(OC)OC)cc1 (stereo not given in full) the results were ADAM10 inh 4.5, FAS TE block 4.7, CaV13 ICDI inh -5.4, ADAM17 inh 0.7, NRP1-CendR mod 26.8* and Arr AP2 block 1.6.
